These results are taken from ChEMBL document CHEMBL5329164, “Design, synthesis, and evaluation of BTK-targeting PROTACs with optimized bioavailability in vitro and in vivo” (RSC Med Chem, 2023).

Series [1] concerns the target T1, Protein cereblon/Tyrosine-protein kinase BTK (Homo sapiens) (UniProt Q06187+Q96SW2). Nature of the series: PROTAC activity at CRBN/ BTK in human Ramos cells assessed as induction of BTK degradation at 100 nM incubated for 24 hrs by immunoblot analysis relative to control. The series is classed as cell-based. In short, it runs like this:
(§1)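 Ramos cells in supplemented RPMI 1640 were plated at 3×10^5 cells/well and treated with compound for 24 h. Lysates in SDS sample buffer were heated at 100 °C for 15 min and run on 10% SDS-PAGE, then transferred to PVDF. Membranes were probed overnight at 4 °C for BTK, GSPT1 and β-actin.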
A general note: In western blotting, separated proteins are transferred to a membrane and probed.

For series [2], the target named is T1, Protein cereblon/Tyrosine-protein kinase BTK (Homo sapiens). Kind of series: PROTAC activity at CRBN/ BTK in human Ramos cells assessed as induction of BTK degradation at 300 nM incubated for 24 hrs by immunoblot analysis relative to control. The series is classed as cell-based. The method in brief: as §1
For series [3] the target is unchanged. Kind of series: PROTAC activity at CRBN/ BTK in human DOHH-2 cells assessed as induction of BTK degradation at 1.2 to 300 nM incubated for 24 hrs by immunoblot analysis. The series is classed as cell-based. The note with it: dose 1.2-300 nM. In short, it runs like this: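 DOHH2 cells were grown in RPMI 1640 with 10% FBS, 1% penicillin-streptomycin, 1% nonessential amino acids and 50 µM 2-mercaptoethanol at 37 °C under 5% CO₂. Cells were treated with compound at various concentrations, lysed in SDS buffer and separated on 10% SDS-PAGE. Blots were transferred to PVDF and probed for BTK, with β-actin as loading control.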

Series [4] is described as follows: Solubility in DMSO:Cremophor EL:1xPBS mixture at 10 mg/ml. The series is classed as physicochemical.
Series [5] can be described thus: Solubility in DMSO:Cremophor EL:1xPBS mixture at 10 mg/ml incubated for 7 days. The note with it: 168 h, time 7 day. The series is classed as physicochemical.
The nature of series [6]: Apparent permeability across apical to basal side in MDCK-II cells at 10 uM measured for 120 mins by LC-MS/MS analysis. The class given is ADME, cell-based, Canis lupus familiaris. The note with it: dog. The method in brief:
(§2)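 MDCK monolayers were grown on Transwell inserts (5 x 10^4 cells/cm²) and used at day 5. Compound at 10 μM in HBSS with 10 mM Hepes, pH 7.40, was dosed apically or basolaterally and incubated at 37±1 °C. Lucifer yellow passage below 1% confirmed monolayer integrity.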

A short description of series [7]: Apparent permeability across basal to apical side in MDCK-II cells at 10 uM measured for 120 mins by LC-MS/MS analysis. The series is classed as ADME, cell-based, Canis lupus familiaris. Particulars: dog. In short, it runs like this:
as §2

The nature of series [8]: Apparent permeability across apical to basal side in MDCK-II cells assessed as compound recovery at 10 uM measured for 120 mins by LC-MS/MS analysis. The class given is ADME, cell-based, Canis lupus familiaris. Particulars: dog, read-out: Drug recovery. The method in brief: (§3)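 MDCK monolayers were grown on Transwell inserts (5 x 10^4 cells/cm²) and used at day 5. Compound at 10 μM in HBSS with 10 mM Hepes, pH 7.40, was dosed apically or basolaterally and incubated at 37±1 °C. Receiver and donor samples were taken at 120 min and quantified by LC-MS/MS against an internal standard. Lucifer yellow passage below 1% confirmed monolayer integrity.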

Series [9] in a line: Apparent permeability across basal to apical side in MDCK-II cells assessed as compound recovery at 10 uM measured for 120 mins by LC-MS/MS analysis. The series is classed as ADME, cell-based, Canis lupus familiaris. Particulars: dog, read-out: Drug recovery. The method in brief: as §3
Series [10] in a line: Stability in mouse liver microsomes assessed as half life at 1 uM preincubated for 10 mins followed by reaction initiation measured upto 60 mins in presence of NADPH. The series is classed as ADME, Microsome. The note with it: time < 70 min. The method in brief:
(§4)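 Compound at 1 μM final was incubated with 0.5 mg/mL mouse, rat, dog, monkey or human liver microsomes in 100 mM PBS, pH 7.4, with 1 mM NADPH at 37 °C after a 10 min preincubation. Reactions were stopped at 0, 5, 15, 30 and 60 min with ice-cold acetonitrile containing tolbutamide. Supernatants were taken for bioanalysis.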

A short description of series [11]: Stability in mouse liver microsomes assessed as intrinsic clearance measured per mg protein at 1 uM preincubated for 10 mins followed by reaction initiation measured upto 60 mins in presence of NADPH. The class given is ADME, Microsome. The note with it: time < 70 min, read-out: CLH. The method in brief: as §4
In general terms: Liver microsomes are a subcellular fraction often used to study metabolism.

Series [12] is described as follows: Stability in rat liver microsomes assessed as half life at 1 uM preincubated for 10 mins followed by reaction initiation measured upto 60 mins in presence of NADPH. The class given is ADME, Microsome. Particulars: time < 70 min. The method in brief: as §4
Series [13] in a line: Stability in rat liver microsomes assessed as intrinsic clearance measured per mg protein at 1 uM preincubated for 10 mins followed by reaction initiation measured upto 60 mins in presence of NADPH. The class given is ADME, Microsome. Particulars: time < 70 min, read-out: CLH. In short, it runs like this: as §4
A short description of series [14]: Stability in dog liver microsomes assessed as half life at 1 uM preincubated for 10 mins followed by reaction initiation measured upto 60 mins in presence of NADPH. The class given is ADME, Canis lupus familiaris, Microsome. Particulars: time < 70 min. In short, it runs like this: as §4
The nature of series [15]: Stability in dog liver microsomes assessed as intrinsic clearance measured per mg protein at 1 uM preincubated for 10 mins followed by reaction initiation measured upto 60 mins in presence of NADPH. Particulars: time < 70 min, read-out: CLH. The class given is ADME, Canis lupus familiaris, Microsome. The method in brief: as §4
The nature of series [16]: Stability in monkey liver microsomes assessed as half life at 1 uM preincubated for 10 mins followed by reaction initiation measured upto 60 mins in presence of NADPH. The note with it: rhesus monkey, time < 70 min. The class given is ADME, Macaca mulatta, Microsome. The method in brief:
as §4

The nature of series [17]: Stability in monkey liver microsomes assessed as intrinsic clearance measured per mg protein at 1 uM preincubated for 10 mins followed by reaction initiation measured upto 60 mins in presence of NADPH. The class given is ADME, Macaca mulatta, Microsome. The note with it: rhesus monkey, time < 70 min, read-out: CLH. The method in brief:
as §4

The nature of series [18]: Stability in human liver microsomes assessed as half life at 1 uM preincubated for 10 mins followed by reaction initiation measured upto 60 mins in presence of NADPH. The class given is ADME, Microsome. Particulars: time < 70 min. In short, it runs like this: as §4
Series [19] in a line: Stability in human liver microsomes assessed as intrinsic clearance measured per mg protein at 1 uM preincubated for 10 mins followed by reaction initiation measured upto 60 mins in presence of NADPH. The note with it: time < 70 min, read-out: CLH. The class given is ADME, Microsome. In short, it runs like this:
as §4

Series [20] is described as follows: Half life in BALB/c mouse at 2 mg/kg, iv measured for 24 hrs by LCMS analysis. The series is classed as ADME, organism-based. The note with it: in vivo. The method in brief:
(§5)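 Male Balb/c mice, 9 per group, dosed intravenously at 2 mg/kg. Blood was drawn into EDTA-K2 tubes at 0.083, 0.25, 0.5, 1, 2, 4, 6, 8 and 24 h. Plasma was separated by centrifugation at 2000 g for 10 min and precipitated with acetonitrile containing tolbutamide internal standard. Analysis was by LC-MS on a polar C18 column with a water/acetonitrile 0.1% formic acid gradient.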

Series [21] in a line: Clearance in BALB/c mouse at 2 mg/kg, iv measured for 24 hrs by LCMS analysis. The class given is ADME, organism-based. The note with it: in vivo. In short, it runs like this:
as §5

The nature of series [22]: AUClast in BALB/c mouse at 2 mg/kg, iv measured for 24 hrs by LCMS analysis. The class given is ADME, organism-based. Details: time 24 hrs, dose 2 mg/kg, route iv. The note with it: in vivo. The method in brief:
as §5

Series [23] is described as follows: Apparent volume of distribution in BALB/c mouse at 2 mg/kg, iv measured for 24 hrs by LCMS analysis. The class given is ADME, organism-based. Particulars: in vivo, read-out: Vz. The method in brief: as §5
A short description of series [24]: Half life in BALB/c mouse at 5 mg/kg, po measured for 24 hrs by LCMS analysis. The note with it: in vivo. The class given is ADME, organism-based. In short, it runs like this:
(§6)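 Male Balb/c mice, 9 per group, dosed intragastrically at 5 mg/kg; the same compounds were also given iv at 2 mg/kg. Blood was drawn into EDTA-K2 tubes at 0.25, 0.5, 1, 2, 4, 6, 8 and 24 h. Plasma proteins were precipitated with acetonitrile containing tolbutamide. Quantification was by LC-MS on a C18 column with a formic acid water/acetonitrile gradient.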

A short description of series [25]: AUClast in BALB/c mouse at 5 mg/kg, po measured for 24 hrs by LCMS analysis. The series is classed as ADME, organism-based. Particulars: in vivo. Also noted: dose 5 mg/kg, time 24 hrs, route po. In short, it runs like this:
as §6

The nature of series [26]: Cmax in BALB/c mouse at 5 mg/kg, po measured for 24 hrs by LCMS analysis. The note with it: in vivo. The class given is ADME, organism-based. Details: dose 5 mg/kg, time 24 hrs, route po. The method in brief: as §6
Series [27] is described as follows: Tmax in BALB/c mouse at 5 mg/kg, po measured for 24 hrs by LCMS analysis. The series is classed as ADME, organism-based. Particulars: in vivo. The method in brief: as §6
A short description of series [28]: Oral bioavailability in BALB/c mouse at 5 mg/kg measured for 24 hrs by LCMS analysis. The class given is ADME, organism-based. Particulars: in vivo. In short, it runs like this:
as §6

The structures appear in SMILES notation. Calls of active or inactive are those of the source. The calls are words filed in the database; no cut-off is given here.

What is called Papp A→B is how fast a substance crosses the layer from the apical side. By Papp B→A is commonly meant the apparent permeability from the basolateral to the apical side of a cell layer. The half-life is how long it takes for the measured level to halve. Usually clearance stands for the rate of elimination divided by the concentration. As a reminder, the AUC(0-t) is the area under the concentration-time curve up to a stated or last time point. What is called Cmax is the maximum level reached in the sampled fluid or tissue. The term Tmax denotes the time at which the peak concentration occurs. In general, bioavailability refers to the share of a dose that reaches the circulation, judged against a reference dose that is usually intravenous.

T1 sequence (Q06187 2-659 limits assumed): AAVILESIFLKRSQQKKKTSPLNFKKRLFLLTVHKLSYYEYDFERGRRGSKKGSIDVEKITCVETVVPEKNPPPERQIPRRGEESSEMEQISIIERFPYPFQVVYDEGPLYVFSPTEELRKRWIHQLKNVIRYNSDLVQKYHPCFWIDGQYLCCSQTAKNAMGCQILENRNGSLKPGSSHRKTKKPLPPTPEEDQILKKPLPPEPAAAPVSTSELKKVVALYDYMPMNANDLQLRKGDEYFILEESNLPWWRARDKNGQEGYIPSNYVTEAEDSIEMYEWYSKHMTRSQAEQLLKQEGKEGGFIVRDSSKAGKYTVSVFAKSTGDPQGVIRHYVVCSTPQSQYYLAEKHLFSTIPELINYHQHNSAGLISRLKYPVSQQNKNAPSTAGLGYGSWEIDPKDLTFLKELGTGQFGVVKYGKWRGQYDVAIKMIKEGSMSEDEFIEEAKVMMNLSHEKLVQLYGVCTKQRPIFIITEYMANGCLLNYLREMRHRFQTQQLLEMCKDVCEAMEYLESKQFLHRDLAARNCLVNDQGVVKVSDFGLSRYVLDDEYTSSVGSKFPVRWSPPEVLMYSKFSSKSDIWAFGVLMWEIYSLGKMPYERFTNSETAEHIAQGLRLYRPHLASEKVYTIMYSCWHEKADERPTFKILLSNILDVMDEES
T1 sequence (Q96SW2 whole entry partner): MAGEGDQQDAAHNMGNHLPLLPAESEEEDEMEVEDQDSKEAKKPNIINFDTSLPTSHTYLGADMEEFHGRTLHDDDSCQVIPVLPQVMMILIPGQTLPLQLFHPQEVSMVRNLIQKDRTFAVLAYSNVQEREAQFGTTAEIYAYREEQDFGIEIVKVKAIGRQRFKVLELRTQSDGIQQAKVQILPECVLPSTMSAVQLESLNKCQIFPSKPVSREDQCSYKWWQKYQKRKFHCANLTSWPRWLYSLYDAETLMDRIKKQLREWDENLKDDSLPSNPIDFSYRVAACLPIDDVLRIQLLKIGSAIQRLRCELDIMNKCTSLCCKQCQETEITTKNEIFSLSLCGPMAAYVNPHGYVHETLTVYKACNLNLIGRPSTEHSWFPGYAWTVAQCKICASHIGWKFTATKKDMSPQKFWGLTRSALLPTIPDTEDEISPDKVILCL

With `Nc1ncnc2c1c(-c1ccc(Oc3ccccc3)cc1)nn2[C@@H]1CCCN(C(=O)N2CC3(C2)CN(c2ccc4c(c2)C(=O)N(C2CCC(=O)NC2=O)C4=O)C3)C1` (some centres not stated), the results for the Activity in series [1] and in series [2] were 23.1% and 24.5%, respectively.

As for `Nc1ncnc2c1c(-c1ccc(Oc3ccccc3)cc1)nn2[C@@H]1CCCN(C(=O)c2cn(CCOCCOCCOCCCc3cccc4c3CN(C3CCC(=O)NC3=O)C4=O)nn2)C1` (some centres not stated), in [1], the Activity was 28.5%. Moreover, the outcome in series [3] was Active. Also, the solubility result in series [4] and in series [5] was “Insoluble” in each case.

Take `Nc1ncnc2c1c(-c1ccc(Oc3ccccc3)cc1)nn2[C@@H]1CCCN(C(=O)N2CCN(c3ccc4c(c3)C(=O)N(C3CCC(=O)NC3=O)C4=O)CC2)C1` (some centres not stated): the figures for the Activity in [1] and in [2] were 78.4% and 79.7%, respectively.

For `Nc1ncnc2c1c(-c1ccc(Oc3ccccc3)cc1)nn2[C@@H]1CCCN(C(=O)c2ccc(Nc3ccc4c(c3)C(=O)N(C3CCC(=O)NC3=O)C4=O)cc2)C1` (some centres not stated), the Activity in series [1] is 18.2%; in series [2] it was 20.1%.

`Nc1ncnc2c1c(-c1ccc(Oc3ccccc3)cc1)nn2[C@@H]1CCCN(C(=O)Cc2ccc(Nc3ccc4c(c3)CN(C3CCC(=O)NC3=O)C4=O)cc2)C1` (some centres not stated): the apical-to-basolateral permeability (Papp A→B) at 2 h, 10 µM in [6] is 0.001 ×10⁻⁶ cm/s. In series [7], the Papp B→A at 2 h, 10 µM was determined as 0.071 ×10⁻⁶ cm/s. The recovery at 2 h, 10 µM in series [8] was determined as 107%; in [9], 101%. Besides, the half-life at 1 µM came to 12.1 min in series [10]; 14.6 min in series [12]; 23 min in series [14]; 10 min in [16]; 14.4 min in series [18]. The microsomal CLint at 1 µM in [11] was found to be 115 µL/min/mg; in series [13], 95 µL/min/mg; in series [15] it was 60.3 µL/min/mg; in series [17] it was 139 µL/min/mg; in [19], 96.2 µL/min/mg. The half-life in series [20] is 309 min; in [24], 68.4 min. In addition, in series [21], the clearance was 5.17 mL/min/kg. Besides, the area under the curve AUC(0-t) at 24 h in [22] worked out at 6400 ng·h/mL; in series [25] it was 357 ng·h/mL. Further, the Vd in series [23] worked out at 2.31 L/kg. Also, in [26], the Cmax came to 364 ng/mL. Besides, the time of peak concentration (Tmax) in series [27] came out at 30 min. For the same compound, the bioavailability in series [28] came to 2.23%.

On to `COCCc1ccc(OCC(O)CNC(C)C)cc1` (configuration not stated) [METOPROLOL], for which the Papp A→B at 2 h, 10 µM in series [6] worked out at 21.1 ×10⁻⁶ cm/s. The Papp B→A at 2 h, 10 µM in series [7] worked out at 11.3 ×10⁻⁶ cm/s. The recovery at 2 h, 10 µM is 97.1% in [8] and 95.9% in series [9].
